Measurements reported in the EternaBench riboswitch data.

System: MS2 coat protein
Assay: apparent Kd, MS2 coat protein; higher = weaker binding; RNA-MaP array; FMN 200 µM where present
Procedure, shortened: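 Green signal was scaled to red-channel RNA signal and control-cluster median Fmax, and the apparent Kd was taken as the median of filtered per-cluster binding-curve fits. The binding series used SNAP-549-labelled MS2 coat protein from 0.7 or 1.5 nM, doubling to 3 µM, on designs transcribed by stalled E. coli RNA polymerase on Illumina sequencing-chip clusters. Each series ran without and then with constant ligand in 100 mM Tris-HCl pH 7.5, 80 mM KCl, 4 mM MgCl2, BSA, DTT, yeast tRNA and Tween-20.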

[1] = designed as: ON switch for flavin mononucleotide, no ligand
[2] = ligand present: flavin mononucleotide, designed as: ON switch for flavin mononucleotide
[3] = designed as: OFF switch for flavin mononucleotide, no ligand
[4] = ligand present: flavin mononucleotide, designed as: OFF switch for flavin mononucleotide

Sequence | apparent Kd [1] [nM] | apparent Kd [2] [nM] | apparent Kd [3] [nM] | apparent Kd [4] [nM]
AGUAUGUUUGAGAAGGUGAAGUGGAAACAUGAGGAUCACCCAUGUAUUAGGAAGCCUGGUUUUGUCAAGGAUAUCGGGUAUACA | 19.8 | 16.1 | – | –
GCAGCAAUCUAAUACAUGAGGAUCACCCAUGUCGAGAGAUAUGAGGAUAUGCAUCUGAAGAAGAUGCAGAAGGCAUUGUGCUGC | 10.7 | 6.48 | – | –
CUUUUGUGAGGAUAUCAGUAGUAAAGAAAUAAAAUUACUACUGAGAAGGCACAUGAGGAUCACCCAUGUUCCUC | – | – | 36.2 | 192
UCACGGGACUAAGGAUAUACAUGAACUAUUAUUGUAGAAGGUAGAAUGUUAGCUUAUACACUAAACAUGAGGAUCACCCAUGUA | – | – | 36.5 | 32.8
AAGGAUCGAGGAUAUACAUAGAUACAGAUUCAUGUAGAACUACAUGAGGAUCACCCAUGUAGAAGGCGAUCAUA | – | – | 27.1 | 127
CCUAAGCGAGGAUAUACAUGAGGAUCACCCAUGUCCGCGUUCAUGAGGUUAAGAUCUUGUAGAAGGCGCCAAAA | – | – | 33 | 161
GCACGACAUGUAGGAUAUCGAGCGCCGGGCGCUCGAGAAGGACAUGAGGAUCACCCAUGUAUUCUGAGUGACCGAGGUCGAUGC | – | – | 31.2 | 180
AGAUUUUUACAUGAGGAUCACCCAUGUUAAUAGGUGUUUGUCAGAAGGCAUUAUGAGAGAAUUAAUGAGGAUAUGAAGUUUCAU | 40.4 | 27.8 | – | –
AGUGCCUCGAGAGGAUAUUACAUGAGGAUCACCCAUGUAACAGAGGUGGAAACACCUCUGAAAUGUAAGAAGGCUCGAGGCACA | – | – | 19.2 | 31.2
CCUUACACCGAGAAGGGCACGUAUUGAAGAGGGUGCCAGGAACAUCACAUGAGGAUCACCCAUGUGCAGGAUAUCGGCAGGAAC | – | – | 9.78 | 22.3
UGAUUGCCUGUAAGGAUAUCUACGGCCGUUCGCUGGGAGAAGGUACAUGAGGAUCACCCAUGUACAGUCAUGGG | – | – | 42.9 | 93.5
GACUGCAUGUAAGGAUAUCGACUGGAUAACAGUCGAGAAGGUACAUGAGGAUCACCCAUGUAAUAAGAUCAAUAAUAAGCAGUC | – | – | 14.4 | 31.3
UCCUUGUCCUGAGGAUAUCCGUGGUUACCUAAAGGAGAAGGCAGGACAUGAGGAUCACCCAUGUACCCAGAAAACGUGCAGAGU | – | – | 234 | 126
GUACUGUAGUGAGGAUAUACGAGAACGAUAGUUCGGCGAUCCAAUUAUACAUGAGGAUCACCCAUGUAGAAGGCACUUCAGUAC | – | – | 10.8 | 30.6
AGAUCCUGAGUCAGGAUAUAGAGACGGUAGUCGGGCUAGAAGGGACAUGAGGAUCACCCAUGUGGGUUCGGGCC | – | – | 14.2 | 19.3
AACUAAGUAUUAAUGGUGUCUGACAGAAGGCAAUAGAAUGAGACCGACAUGAGGAUCACCCAUGUUGAGGAUAUGUCUUGCUAC | – | – | 6.44 | 6.73
GUCGGAAACGACAAAAGUAGCAUACGAGAAGGCUGAUCCACGACAUGAGGAUCACCCAUGUAUUUAGAGGAUAUUGGAUGCUAC | 134 | 21.6 | – | –
GGAAAGCAAGGAUAUGCAAACAAACAAACAAACAAAAGGGAACAUGAGGAUCACCCAUGUAGAAGGUGCAAACA | – | – | 40.8 | 32.5
GCCGAUUAAGUGAGGAUAUACCUAUGGAUACAUAGGUAGAAGGUACAUGAGGAUCACCCAUGUUCCUCAUCGGC | – | – | 10 | 12.2
AAGUAGAUCCGAGGAUAUACAAGCCGGAAACGGUACAUGAGGAUCACCCAUGUAGAAGGCGGAUCUACAGGUACUAAAGUACCA | – | – | 5.53 | 9.17
GGCGGGAAUGAGAAGGGUCACAUGAGGAUCACCCAUGUGCUCUUCGCCGUGACAGGAUAUCAUCGCCGCCAGGUUAGAUUUUUG | – | – | 7.83 | 30.9
GCACGUAGACAGAAGGCGACAUGAGGAUCACCCAUGUUGGCUCGGGUAUGACCAAUCCGCAUGAUCGAGGAUAUGUCCGCGGGC | – | – | 265 | 19.2
UCGCUGCGAGGAUAUACAUGAGGAUCACCCAUGUACGGGUCCGGGUUUGAGUUGAUGAGUAGAAGGCGCAGUGA | – | – | 94.7 | 86.1
UUAUUAUAUGUAGGAUAUGCAUAUUGUUGUUAUGCAGAAGGACAUGAGGAUCACCCAUGUAUAUUAUUGUUAUAUAUUGUAUAU | – | – | 24.6 | 30.5
AAACAGGAAGGAUAUACAUUAUCGGAUCUUCUGGCAAUGCCACAUGAGGAUCACCCAUGUAGAAGGUCCAAAUU | – | – | 13.6 | 22.9
UAUAUAAUAAGAGCUGGACUUCAAACAUGAGGAUCACCCAUGUAGGAUAUCAGCACGAUAAGUGCUGAGAAGGACAACCAGCUC | – | – | 16.5 | 16.8
UUAUUAGCAGGAUAUAUCCACGACCACAUGAGGAUCACCCAUGUGGCCGCUUGAGGUUGUAUAGAAGGGCUUUAUU | – | – | 15.3 | 14.6
AGCUGUGGCCGAGGAUAUCUAACUUCAAAUACCGACGUAUAGUCGGACAUGAGGAUCACCCAUGUAGAGAAGGCGGUCUCAGCA | – | – | 16.1 | 26.7

Sequence | apparent Kd [1] [nM] | apparent Kd [2] [nM] | apparent Kd [3] [nM] | apparent Kd [4] [nM]
GACCCAAAUGAGAAGGUGUGUAUAAAUUAUAUACAAGGAUAUCGGUCGAGCGUGUUGACAUGAGGAUCACCCAUGUUGUGGGUU | 57.1 | 25.7 | – | –
AAGAAGCACGCAGGAUAUCUCACCCAUGUAAGAAGAGAAGGGCGACAUGAGGAUCACCCAUGUCAACAUGAGGAUCACCCAUGU | – | – | 62.2 | 87.8
UUCCUCAAGUAAGGAUAUACCACGGUAUGCUGAGUAGAAGGUACAUGAGGAUCACCCAUGUGCAUCCCACGAUUGCAUUGGUCA | – | – | 30.4 | 145
AAAGGUACAGGAUAUGCGUGGAAAAAGUGUAUUCAAAAAAAACAUGAGGAUCACCCAUGUAGAAGGGUACCAAA | – | – | 81 | 269
CGUGUGUCAGGAUAUUAGUAGUGUGUGGAUACAUAUAUUGCUGAGAAGGGACAUGAGGAUCACCCAUGUAUACG | – | – | 46.9 | 169
AAGGUACGAGGAUAUGCAUAGAUACAGACACAUGUUCAAGUACAUGAGGAUCACCCAUGUAGAAGGCGUAUAUA | – | – | 43.5 | 61.8
GGUGCGUGUAAAGGAUAUAUGUACUGAGAGGACAUAGAAGGUUACAUGAGGAUCACCCAUGUAGGAAGCGAAAGUUAUCACGUG | – | – | 11.7 | 25.3
GUGUCGUCAGGAUAUCCUACAUAACUAUCGUUGUUACCAUUGGAGAAGGGACAUGAGGAUCACCCAUGUUUUCC | – | – | 19.3 | 19.7
UAUAAUUAGUAGAAGGACGGAGAGUAAGAAGUCGUAGGAUAUACAUAAGACAUGAGGAUCACCCAUGUGUGUAUGUUGGGUAGG | – | – | 6.76 | 6.7
CAGGUAGACUGAGGAUAUACAAAGACCUAGUUUAUCUAGGUCAAAAUCACAUGAGGAUCACCCAUGUAGAAGGCAGUCUGCCUG | – | – | 15.7 | 26
ACAGCGUGAGGAUAUACAUGAGGAUCACCCAUGUAUGGCAGGUUAUCCUGUCGUAUGUGUAGAAGGCACGCUGU | – | – | 60.3 | 73.7
GUGGCAUACUGAGGAUAUUCAUAUAAUAAAUAAACAUGAGGAUCACCCAUGUGGCGAAAGCCUUGGGAGAAGGCAGAAUGCUAC | 521 | 46.7 | – | –
UGCUAGAACCUAGGAUAUCCUAGGUUGGUGGUGCUUGGUGACCGGACAUGAGGAUCACCCAUGUAGGAGAAGGAGGUUGCUAAG | – | – | 37.8 | 41.2
UAAACACCCUCAUGUACCUGAGGACAUGAGGAUCACCCAUGUGAGGAUAUAGCCAUUAAAUCUAACUAGAAGGUAUAGGAAAUC | – | – | 772 | 612
UACUAAAAGGAGGAUAUCGUAUCGGAGACGAUACGAGAAGGCUUAACAUGAGGAUCACCCAUGUUCUUCAAUAU | – | – | 15.8 | 18.2
CGUAACUGCAUAGGAUAUUGUUACAUGAGGAUCACCCAUGUUUUUCGGAUUAUUUAUCUACUUAGCAAGAAGGAUGGAGUUACG | 6.82 | 4.74 | – | –
AUUGAGUGGUCAGGAUAUGUACGGCCUACCGCACAUGAGGAUCACCCAUGUCGCCAAGGAGGACGACAGAAGGGACAACGAAUG | 43.5 | 8.83 | – | –
UUUUAGUCAGGAUAUCGUUAAUUUAAUUGUUUGUAUUAGUUCGAGAAGGGACAUGAGGAUCACCCAUGUAUUUU | – | – | 33.5 | 43
CACGUCCACACAGGAUAUGCUGGACUUUGUCCAGCAGAAGGGUGAAAACAUGAGGAUCACCCAUGUAGGACGUGUAUAUUUAAU | 488 | 43 | – | –
CUGUGACGGAUCCAGAAUUACAACAUGAGGAUCACCCAUGUACAGGAUAUAGGGUUGAUAGGCGCCUAGAAGGGUAUGAUCACG | – | – | 156 | 177
GCUAUAGAUGUAGGAUAUGAUAUAGAAGCUAUGUCAGAAGGACAUGAGGAUCACCCAUGUCAAUGGAUGGAGAGAAGAUAUGGC | – | – | 64.2 | 69.3
GUCAUGUCAGGAUAUGCUUAUGGUGGGUGCUCAGACAUGAUGCAGAAGGGACAUGAGGAUCACCCAUGUACUGU | – | – | 35.8 | 60.9
UGUGUGUGGCAGGAUAUGCAGGUAGUAGGACGGGUAGAAGGGUCUACAUGAGGAUCACCCAUGUGGCCGGUUGG | – | – | 16.8 | 18.1
UUAUACAUGAGGAUCUCCCAUGACAUGAGGAUCACCCAUGUGCAGGAUAUACGUGUUAUAAUAUAGUAGAAGGGCAGUCUAUAU | – | – | 36.8 | 104
AACCUAUUACAGAAGGCCAGCUACAUGAGGAUCACCCAUGUCGAGUCAUGGAGGAUAUGUAGUAAUUUACACGCGGGUGAGUAC | 51.6 | 6.25 | – | –
AUAAUGUGAGGAUAUCAGUAAGAAUGCUUCGGCAUUCUUACUGAGAAGGCACAUGAGGAUCACCCAUGUGAUUA | – | – | 201 | 964
UCGCGGGUGCAGAAGGGAUAGGCCUAUUGUCGUGGUGUCCAAACUUAACAUGAGGAUCACCCAUGUCAGGAUAUGCCCACGCGA | – | – | 73.9 | 117
